We go through six compounds from publication PMC3590845 (Bioorganic & medicinal chemistry, 2012).

Structures are written as SMILES.

A short description of series [1]: GSH-activated NO release by chemiluminescence. The series is classed as physicochemical. Conditions: 4 mM GSH; for NO yield (mol)/mol of compound mean (SE): pH 7.4 phosphate buffer, 37 °C; for NO release on reaction with GSH (in words): chemiluminescence assay. A digest of the protocol:
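Pre-warmed (37 °C) pH 7.4 phosphate buffer with 4 mM GSH was sparged with inert gas until the detector response was steady. Test compound was then injected to start the reaction, and NO release was followed over time. The integrated release curve gave mol NO released per mol compound.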

Series [2] concerns H1703 cells. In words: In vitro metabolism in cells followed by LC/MS. The series is classed as in vitro ADME, human. Conditions: compound 12 at 5 μM for 5, 30 and 60 min. A digest of the protocol: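 H1703 cells were plated in flasks, incubated overnight at 37 °C, then exposed to test compound. At each time point, cells were scraped into 10 mM HCl and lysed by freeze–thaw, then 5-sulfosalicylic acid was added. After spinning at 8000×g for 10 min, supernatants were run on C18 LC/MS (APCI positive ions, water/acetonitrile/0.1% formic acid gradient). Parent and arylated-GSH ions were tracked as extracted ion chromatograms.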

In series [3] the test system is H1703 cells xenografted in athymic mice. In words: H1703 xenograft in athymic mice. Format: in vivo. To be noted: 20 μmol/kg ip, five times a week for four weeks. The procedure, abridged:
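H1703 cells (5 × 10^6) were injected s.c. into one flank of 7-week-old female athymic NCr-nu/nu mice. Dosing started once tumors reached 2 × 2 × 2 mm3, typically after four weeks. Test compound was given as Pluronic P123 micelles, and controls received vehicle (2.25% Pluronic P123 in PBS) ip. Body weights were recorded three times weekly.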

Series [4] deals with H1703 cells. In words: Western blot of stress signaling and apoptosis. The series is classed as cell-based, human. Conditions: 1 μM. A digest of the protocol:
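After treatment of H1703 cells, lysates were immunoblotted for caspase 3, caspase 7, PARP, phospho-SAPK/JNK, phospho-c-jun and ATF3. PARP was scored as the full-length band versus the 89-kDa cleaved fragment.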

On to `CCOC(=O)N1CCCN(/[N+]([O-])=N/Oc2ccc([N+](=O)[O-])cc2[N+](=O)[O-])CC1` [Compound 2, reference compound], for which the “NO yield (mol)/mol of compound mean (SE)” value in series [1] is recorded as 2.00 (0.04) mol/mol of compound.

Turning to `CCOC(=O)N1CCN(/[N+]([O-])=N/Oc2ccc([N+](=O)[O-])cc2C#N)CC1` [Compound 12], in series [1], the “NO release on reaction with GSH (in words)” value (from here on “NO release on reaction”) is “essentially quantitative amounts of NO” and the “NO yield (mol)/mol of compound mean (SE)” value was 2.04 (0.01) mol/mol of compound. Further, the “Decomposition / metabolic turnover in cells” value in the series with H1703 cells [2] is recorded as “over 1 h”. Also, in series [3], the Body weights result is recorded as “did not affect body weights”. For the same compound, in the series on H1703 cells [4], the ATF3 level result is given as “upregulated”; the “Apoptosis (cleavage of PARP and caspases 3 and 7)” value is listed as “activated within 4 h”. Further, the “SAPK/JNK stress signaling pathway” value in the series on H1703 cells [4] (phosphorylation of SAPK/JNK and c-jun after 4 h) is recorded as “activated”.

As to `CCOC(=O)N1CCN(/[N+]([O-])=N/Oc2ccc(C#N)cc2[N+](=O)[O-])CC1` [Compound 13], in series [1], the “NO release on reaction” value is on record as “essentially quantitative amounts of NO” and the “NO yield (mol)/mol of compound mean (SE)” value is recorded as 2.02 (0.06) mol/mol of compound.

On to `CCOC(=O)N1CCCN(/[N+]([O-])=N/Oc2ccc([N+](=O)[O-])cc2C#N)CC1` [Compound 15], for which, in series [1], the “NO release on reaction” value was “essentially quantitative amounts of NO” and the “NO yield (mol)/mol of compound mean (SE)” value is reported as 2.01 (0.03) mol/mol of compound.

In the case of `CCOC(=O)N1CCCN(/[N+]([O-])=N/Oc2ccc(C#N)cc2[N+](=O)[O-])CC1` [Compound 16], in series [1], the “NO release on reaction” value is reported as “essentially quantitative amounts of NO” and the “NO yield (mol)/mol of compound mean (SE)” value is 1.96 (0.04) mol/mol of compound.

For `CCOC(=O)N1CCN(/[N+]([O-])=N/Oc2ccc([N+](=O)[O-])cc2[N+](=O)[O-])CC1` [JS-K, reference compound], the “NO yield (mol)/mol of compound mean (SE)” value in series [1] was 1.96 (0.03) mol/mol of compound. In addition, the “Decomposition / metabolic turnover in cells” value in the series with H1703 cells [2] is “near complete metabolic turnover of JS-K in as few as ten minutes”.
